According to ChEMBL document CHEMBL1136549, “Novel antifungal beta-amino acids: synthesis and activity against Candida albicans” (Bioorg Med Chem Lett, 2003):
In brackets after ≈: the same amount, converted by molar mass.

System: Candida albicans
Assay: In vitro inhibitory activity against Candida albicans
Type: functional, organism-based
How it was run: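 Microbroth dilution; C. albicans ATCC 36082, inoculum 10³ cfu/mL in YNB medium (yeast-nitrogen base 6.7 g/L, glucose 10 g/L, pH 7). Incubated 24 h at 37 °C; growth read photo-/nephelometrically at 360 nm; IC₅₀ determined.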

[1] = Candida albicans, read-out: IC50

| Compound | IC50 | IC50 [1] |
| --- | --- | --- |
| C=C1C[C@H](N)[C@H](C(=O)NO)C1 | – | 32 mg/L (≈ 205 µM) |
| C=C1C[C@H](NCC)[C@H](C(=O)O)C1 | 128 mg/L (≈ 756 µM) | – |
| N[C@H]1CC2(CC2)C[C@H]1C(=O)O | – | 32 mg/L (≈ 206 µM) |
| N[C@H]1CCC[C@H]1C(F)(F)F | – | 1 mg/L (≈ 6.53 µM) |
| C=C1C[C@@H](CO)[C@@H](N)C1 | > 256 mg/L | – |
| C=C1C[C@H](NC(=O)OC(C)(C)C)[C@H](C(=O)O)C1 | – | 16 mg/L (≈ 66.3 µM) |
| Cl.N[C@H]1CCC[C@H]1P(=O)(O)O | > 256 mg/L | – |
| C=C1C[C@@H](C(=O)O)[C@H]1N.Cl | > 256 mg/L | – |
| Cl.N[C@H]1CCC[C@H]1S(=O)(=O)O | > 256 mg/L | – |
| C=C1C[C@H](N)[C@H](C(=O)NC)C1.Cl | – | 32 mg/L |
| C[C@]1(N)CCC[C@H]1C(=O)O.Cl | 64 mg/L | – |
| CCCC(N)CC(=O)O.Cl (configuration not stated) | > 256 mg/L | – |
| C=C1C[C@H](N)[C@@H]1C(=O)O.Cl | > 256 mg/L | – |
| C=C1C[C@H](N)[C@H](C(=O)N[C@H](CC(C)C)C(=O)O)C1.Cl | – | 16 mg/L |
| C=C1C[C@H](N)[C@H](c2nnn[nH]2)C1.Cl | 128 mg/L | – |
| C=C1CN[C@H](C(=O)O)C1.Cl | – | 32 mg/L |
| CC1C=C(C(=O)O)C(N)C1.Cl (configuration not stated) | – | 16 mg/L |
| CC1=C[C@@H](C(=O)O)[C@@H](N)C1.Cl | – | 32 mg/L |
| Cl.N[C@H]1CC2(C[C@H]1C(=O)O)OCCO2 | – | 32 mg/L |
| C=C1C[C@H](NC(=O)[C@@H](N)CC(C)C)[C@H](C(=O)O)C1.Cl | – | 2 mg/L |
| Cl.N[C@H]1C=CCO[C@H]1C(=O)O | 64 mg/L | – |
| C=C1C[C@H](N)[C@H](C(=O)OC)C1.Cl | – | 2 mg/L |
| CCCC/C=C1/C[C@H](N)[C@H](C(=O)O)C1.Cl | 128 mg/L | – |
| Cl.N[C@H]1C=CC[C@H]1C(=O)O | – | 0.5 mg/L |

Next, values leading:

| IC50 | IC50 [1] | Compound |
| --- | --- | --- |
| 64 mg/L (≈ 435 µM) | – | N[C@H]1CSC[C@H]1C(=O)O |
| – | 32 mg/L (≈ 244 µM) | N[C@H]1COC[C@H]1C(=O)O |
| – | 16 mg/L | C=C1CC[C@@H](C(=O)O)[C@@H](N)C1.Cl |
| 128 mg/L | – | C=C1C[C@@H](N)[C@@H](C(=O)O)C1.Cl |
| – | 32 mg/L | C=C1CC[C@@H](C(=O)O)[C@H]1N.Cl |
| > 256 mg/L | – | Cl.Cl.N[C@H]1CCN[C@H]1C(=O)O |
| > 256 mg/L | – | C=C1CC[C@H](N)[C@H](C(=O)O)C1.Cl |
| 128 mg/L | – | C=C1C[C@H](C(=O)O)[C@@H](N)C1.Cl |
| 128 mg/L | – | Cl.N[C@H]1CCCC[C@H]1C(=O)O |
| – | 0.13 mg/L | Cl.N[C@H]1CCC[C@H]1C(=O)O |
| 128 mg/L | – | Cl.N[C@H]1CC(F)(F)C[C@H]1C(=O)O |
| 128 mg/L | – | CC1CC[C@@H](C(=O)O)[C@H]1N.Cl (some centres not stated) |
| – | 0.03 mg/L | Cl.N[C@H]1C=CCC[C@H]1C(=O)O |
| 256 mg/L | – | CC1(C)C[C@H](N)[C@H](C(=O)O)C1.Cl |
| 128 mg/L | – | C=CC1C[C@H](N)[C@H](C(=O)O)C1.Cl (some centres not stated) |
| > 256 mg/L | – | Cl.N[C@H]1CCS[C@H]1C(=O)O |
| 128 mg/L | – | C=C=C1C[C@H](N)[C@H](C(=O)O)C1.Cl |
| – | 8 mg/L | CC1=C[C@H](N)[C@H](C(=O)O)C1.Cl |
| 128 mg/L | – | Cl.N[C@H]1CC[C@H]1C(=O)O |
| 128 mg/L | – | Cl.N[C@H]1CC=CC[C@H]1C(=O)O |
| 128 mg/L | – | Cl.N[C@H]1CC(O)C[C@H]1C(=O)O (some centres not stated) |
| 128 mg/L | – | C=C1C[C@H](N)[C@H](C(=O)O)C1C.Cl (some centres not stated) |
| – | 4 mg/L | CC1C[C@H](N)[C@H](C(=O)O)C1.Cl (mixture of isomers) |
| 64 mg/L | – | Cl.Cl.NC1C[C@H](N)[C@H](C(=O)O)C1 (mixture of isomers) |
| 64 mg/L | – | C=C1C[C@@H](C(=O)O)[C@@H](N)C1C.Cl (mixture of isomers) |
| 16 mg/L | – | CC1CC[C@H](N)[C@@H]1C(=O)O.Cl (single isomer, unassigned; Diastereomer B) |
| – | 8 mg/L | CC1CC[C@H](N)[C@@H]1C(=O)O.Cl (stereo in doubt) |
| – | 0.13 mg/L (≈ 0.921 µM) | C=C1C[C@H](N)[C@H](C(=O)O)C1 [ICOFUNGIPEN] |
